Experimental data published in ChEMBL document CHEMBL3244205, “beta-D-Arabinofuran[1',2':4,5]oxazolo-1,3,5-triazine-5-N-methyl-4,6-dione and analogues, unusually specific immunosuppressive agents” (J Med Chem, 1978).
Calls of active or inactive are those of the source. The rule behind the calls is not given here.

Columns and labels:
[1] = Immunosuppressive activity in C57B1/6 mouse spleen effector T cells assessed as effect on number of IgM-anti sheep erythrocyte antibody plaque forming cells per culture at 100 ug/culture after 5 days in presence of sheep erythrocytes (reference value: 6440 +/- 2255 PFC/culture); type: functional
[2] = Cytotoxicity against C57B1/6 (H-2b) mouse spleen effector T cells assessed as decrease in cell number at 1 to 100 ug/mL after 4 hrs relative to control; type: cell-based
[3] = Immunosuppressive activity in C57B1/6 mouse spleen effector T cells assessed as effect on number of IgM-anti sheep erythrocyte antibody plaque forming cells per culture at 10 ug/culture after 5 days in presence of sheep erythrocytes (reference value: 6440 +/- 2255 PFC/culture); type: functional
[4] = Immunosuppressive activity in H-2d alloantigen-sensitized C57B1/6 (H-2b) mouse spleen effector T cells assessed as inhibition of effector T cell-induced DBA/2 (H-2d) mouse [51Cr]-labeled P815 cell lysis by measuring lysed cells at 100 ug/mL after 4 hrs by [51Cr] release assay relative to control; type: functional
Outline: (§1)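 C57B1/6 (H-2^b) mice sensitized ip with 30–50 × 10^6 P815 mastocytoma cells (DBA/2-passaged). Spleens pooled from 5–7 mice taken 10 days later. Effectors mixed 50:1 with 51Cr-labeled P815 targets in RPMI 1640/Hepes with 10% heat-inactivated calf serum plus compound. Incubated 4 h at 37 °C in 83% N2/10% CO2/7% O2. Supernatant 51Cr counted, run in quadruplicate. % specific lysis computed from spontaneous and water-lysis controls, then expressed as % of untreated control.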

[5] = Cytotoxicity against C57B1/6 mouse spleen effector T cells assessed as decrease in cell number at 100 ug/mL after 5 days relative to control; type: cell-based; settings: 120 h
[6] = Immunosuppressive activity in C57B1/6 mouse spleen effector T cells assessed as inhibition of effector T cell-induced DBA/2 mouse [51Cr]-labeled P815 cell lysis at 100 ug/mL after 5 days by [51Cr] release assay in presence of B6D2(F1) mouse spleen cells relative to control; type: functional; settings: C57B1/6, P815, Spleen, 120 h
Outline: (§2)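 Normal C57B1/6 spleen cells (10 × 10^6) cocultured 5 days at 37 °C (83% N2/10% CO2/7% O2) with 0.5 × 10^6 B6D2F1 spleen cells as antigen and compound at 100 μg/mL. Medium was RPMI 1640 with 20% fetal calf serum and gentamycin, using at least 12 cultures per concentration. Pooled cells were then mixed with 51Cr-P815 targets at various ratios (≥3 replicates/ratio) for 3 h at 37 °C. Lysis was plotted against ratio; lytic unit = cells giving 50% lysis of 25 × 10^3 targets.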

[7] = Immunosuppressive activity in H-2d alloantigen-sensitized C57B1/6 (H-2b) mouse spleen effector T cells assessed as inhibition of effector T cell-induced DBA/2 (H-2d) mouse [51Cr]-labeled P815 cell lysis by measuring lysed cells at 1 ug/mL after 4 hrs by [51Cr] release assay relative to control; type: functional; outline: as §1
[8] = Immunosuppressive activity in C57B1/6 mouse spleen effector T cells assessed as recovery of number of T cell required to give 50% lysis of 25 X 10^3 DBA/2 mouse [51Cr]-labeled P815 cells treated on day 4 of 5 days culture system measured after day 5 by [51Cr] release assay in presence of B6D2(F1) mouse spleen cells relative to control; type: functional
Outline: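 Alloantigen coculture was the same: C57B1/6 spleen cells plus B6D2F1 stimulator cells, 5 days at 37 °C. Here compound was added on day 4 rather than at culture start. On day 5, cells were pooled and assayed against 51Cr-P815 targets for 3 h. Lytic units (cells giving 50% lysis of 25 × 10^3 targets) recovered per culture were expressed as percent of control.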

[9] = Immunosuppressive activity in C57B1/6 mouse spleen effector T cells assessed as effect on number of IgM-anti sheep erythrocyte antibody plaque forming cells per culture at 1 ug/culture after 5 days in presence of sheep erythrocytes (reference value: 6440 +/- 2255 PFC/culture); type: functional
[10] = Immunosuppressive activity in H-2d alloantigen-sensitized C57B1/6 (H-2b) mouse spleen effector T cells assessed as inhibition of effector T cell-induced DBA/2 (H-2d) mouse [51Cr]-labeled P815 cell lysis by measuring lysed cells at 10 ug/mL after 4 hrs by [51Cr] release assay relative to control; type: functional; outline: as §1
Human alphaherpesvirus 1 [11] = test: Antiviral activity against Herpes simplex virus type 1 infected in mouse assessed as mean survival time at 150 mg/kg, sc tid administered for 4 days (reference value: 8.3 days); type: functional; settings: route subcutaneous
Outline: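 HSV-1-infected mice dosed subcutaneously three times daily on days 0–4. Vehicle-dosed infected mice served as controls. Read-out was mean survival time in days.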

[12] = Immunosuppressive activity in C57B1/6 mouse spleen effector T cells assessed as ratio of effector T cell to DBA/2 mouse [51Cr]-labeled P815 cell giving 50% specific lysis at 100 ug/mL after 5 days by [51Cr] release assay in presence of B6D2(F1) mouse spleen cells (reference value: 6 no unit); type: functional; outline: as §2
Human alphaherpesvirus 1 [13] = test: Antiviral activity against Herpes simplex virus type 1 infected in rabbit kidney monolayer cells assessed as reduction in viral titer; type: functional, organism-based
Human alphaherpesvirus 1 [14] = test: Antiviral activity against Herpes simplex virus type 1 infected in rabbit kidney monolayer cells assessed as reduction in viral titer at 25 ug/mL relative to control; type: functional
Human alphaherpesvirus 1 [15] = test: Antiviral activity against Herpes simplex virus type 1 infected in mouse assessed as mean survival time at 200 mg/kg, sc tid administered for 4 days (reference value: 8.3 days); type: functional; settings: route subcutaneous

| Compound | PFC [1] | Activity [2] | PFC [3] | Specific lysis, % of untreated control [4] [%] | Activity [5] | inhibition at 100 µg/mL [6] [%] | Specific lysis as % of untreated control [7] [%] | Activity [8] [%] | PFC [9] | Specific lysis, % of untreated control [10] [%] | MST (Human alphaherpesvirus 1 [11]) [days] | Ratio [12] | Activity (Human alphaherpesvirus 1 [13]) | fold change (FC) (Human alphaherpesvirus 1 [14]) | MST (Human alphaherpesvirus 1 [15]) [days] |
| --- | --- | --- | --- | --- | --- | --- | --- | --- | --- | --- | --- | --- | --- | --- | --- |
| Cn1c(=O)nc2n(c1=O)[C@@H]1O[C@H](CO)[C@@H](O)[C@@H]1O2 | 7107 | Non-toxic | 4853 | 92 | Non-toxic | 90 | 100 | 90 | 4227 | 88 | 5.4 |  |  |  |  |
| CC(=O)OC[C@H]1O[C@@H](n2c(=O)[nH]c(=O)n(C)c2=O)[C@@H](OC(C)=O)[C@@H]1OC(C)=O | 10040 |  | 4307 | 88 |  |  | 96 | 90 | 4907 | 96 |  | 10.5 | inactive |  |  |
| CC(=O)OC[C@H]1O[C@@H]2[C@@H](Oc3nc(=O)n(C)c(=O)n32)[C@@H]1OC(C)=O | 8720 |  | 5933 | 93 |  |  | 95 | 90 | 5240 | 103 |  | 8.5 | Active |  |  |
| Cn1c(=O)[nH]c(=O)n([C@@H]2O[C@H](CO)[C@@H](O)[C@@H]2O)c1=O | 6293 | Non-toxic | 5520 | 93 | Non-toxic | 84 | 94 | 90 | 6240 | 98 |  |  | inactive |  |  |
| CN1CN([C@H]2C[C@H](O)[C@@H](CO)O2)C(=O)NC1=O |  |  |  | 73 |  |  | 90 | 90 |  | 88 |  | 7.2 |  | 10 | 18 |
